Data taken from ChEMBL document CHEMBL1138047, “Synthesis and biological evaluation of 2-amino-3-(3',4',5'-trimethoxybenzoyl)-5-aryl thiophenes as a new class of potent antitubulin agents” (J Med Chem, 2006).
The source made the active and inactive calls. The calls are words filed in the database; no cut-off is given here.

Assays:
K562 [1] = assay: Antiproliferative activity against human K562 cell line; assay type: functional, cell-based
Summary of the method: (§1)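 Exponentially growing cells in RPMI 1640 with 10% fetal calf serum, 2 mM L-glutamine, […], penicillin/streptomycin were exposed to increasing drug concentrations (DMSO stock 1 mg/mL, final DMSO ≤0.01%, matched DMSO controls). Cells counted by Coulter counter after 48 h. IC50 = concentration giving 50% inhibition versus untreated controls. Duplicate cultures per concentration, ≥3 independent experiments, mean ± SE.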

L1210 = assay: Antiproliferative activity against mouse L1210 cell line; assay type: functional, cell-based; summary of the method: as §1
Tubulin = Tubulin (Bos taurus, UniProt Q6B856+Q862L2+Q862F3); assay: Inhibition of tubulin polymerization in bovine brain by tubulin assembly assay
Summary of the method: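 Purified bovine brain tubulin (10 µM) in glutamate buffer was preincubated with a concentration range of compound at 30 °C, then cooled to 0 °C. GTP was added, the mixture rewarmed to 30 °C and assembly followed by turbidity.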

K562 [2] = assay: Cell cycle arrest in K562 cells at sub-G1 phase cell; assay type: functional, cell-based; conditions: Homo sapiens
Summary of the method: (§2)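 K562 cells cultured with compound at 3 or 10 nM, or at levels giving 50% and 75% growth inhibition, versus untreated cells. Cells (1 × 10⁶) stained with propidium iodide for 30 min. Sub-G1 (DNA-breakage) fraction measured by flow cytometry.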

K562 [3] = assay: Induction of apoptosis in K562 cell line; assay type: functional, Homo sapiens
K562 [4] = assay: Cell cycle arrest in K562 cells at G2/M phase; assay type: functional, cell-based; conditions: Homo sapiens
Summary of the method: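 K562 cells cultured 24 h with compound at concentrations giving 25%, 50% and 75% growth inhibition, or without compound. Cells (1 × 10⁶) stained with propidium iodide for 30 min and analysed by flow cytometry for G1, S, G2/M and sub-G1 fractions. DMSO vehicle.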

Tubulin (Bos taurus) = assay: Inhibition of [3H]colchicine binding to tubulin at 1 uM
K562 [5] = assay: Cell cycle arrest in K562 cells at sub-G1 phase cell at 3 nM; assay type: functional, cell-based; conditions: Homo sapiens; summary of the method: as §2
K562 [6] = assay: Cell cycle arrest in K562 cells at sub-G1 phase cell at 10 nM; assay type: functional, cell-based; conditions: Homo sapiens; summary of the method: as §2

Row | SMILES | IC50 (K562 [1]) | IC50 (L1210) | IC50 (Tubulin) | inhibition (Tubulin (Bos taurus)) | further results
1 | COc1ccc(/C=C\c2cc(OC)c(OC)c(OC)c2)cc1O [COMBRETASTATIN A4] | 0.0036 µM | 0.0083 µM | – | – | –
2 | COc1cc(C(=O)c2ccsc2N)cc(OC)c1OC | 1.27 µM | 3.15 µM | – | – | –
3 | COc1cc(C(=O)c2cc(-c3ccc(Cl)c(Cl)c3)sc2N)cc(OC)c1OC | 0.362 µM | 0.337 µM | – | – | –
4 | COc1cc(C(=O)c2cc(Br)sc2N)cc(OC)c1OC | 1.68 µM | 4.25 µM | – | – | –
5 | CCCCCc1cc(C(=O)c2cc(OC)c(OC)c(OC)c2)c(N)s1 | 1.49 µM | 1.32 µM | – | – | –
6 | COc1cc(C(=O)c2c(N)sc(-c3ccccc3)c2-c2ccccc2)cc(OC)c1OC | 8.5 µM | 6.95 µM | – | – | –
7 | COc1cc(C(=O)c2cc(I)sc2N)cc(OC)c1OC | 0.342 µM | 1.15 µM | – | – | –
8 | COc1ccc(C(=O)c2cc(-c3ccccc3)sc2N)cc1 | 4.67 µM | > 10 µM | – | – | –
9 | COc1cc(C(=O)c2c(N)sc(C)c2C)cc(OC)c1OC | 0.79 µM | 3.9 µM | – | – | –
10 | COc1cc(C(=O)c2cc(-c3ccc(OC)c(OC)c3OC)sc2N)cc(OC)c1OC | 1.1 µM | 1.65 µM | – | – | –
11 | CCc1cc(C(=O)c2cc(OC)c(OC)c(OC)c2)c(N)s1 | 9 µM | > 10 µM | – | – | –
12 | COc1cc(C(=O)c2c(-c3ccccc3)csc2N)cc(OC)c1OC | > 10 µM | > 10 µM | – | – | –

The next lines start with results.

Row | IC50 (K562 [1]) | IC50 (L1210) | IC50 (Tubulin) | inhibition (Tubulin (Bos taurus)) | SMILES | further results
13 | 0.00282 µM | 0.00215 µM | 1.1 µM | 82% | COc1cc(C(=O)c2cc(-c3ccc(F)cc3)sc2N)cc(OC)c1OC | Activity (K562 [2]): Active; Activity (K562 [3]): 64.5%; Activity (K562 [4]): Dose-dependent effect
14 | 0.219 µM | 0.262 µM | – | – | COc1cc(C(=O)c2c(C)csc2N)cc(OC)c1OC | –
15 | 0.00775 µM | 0.009 µM | – | – | COc1ccccc1-c1cc(C(=O)c2cc(OC)c(OC)c(OC)c2)c(N)s1 | –
16 | 0.00375 µM | 0.00252 µM | 1.9 µM | 60% | COc1cc(C(=O)c2cc(-c3ccccc3)sc2N)cc(OC)c1OC | Activity (K562 [5]): Active; Activity (K562 [6]): Active; Activity (K562 [2]): Active; Activity (K562 [3]): 87.5%
17 | 0.0855 µM | 0.537 µM | – | – | COc1ccc(C(=O)c2cc(-c3ccccc3)sc2N)cc1OC | –
18 | 0.00472 µM | 0.00352 µM | 1.1 µM | 71% | COc1cc(C(=O)c2cc(-c3ccc(C)cc3)sc2N)cc(OC)c1OC | Activity (K562 [2]): Active; Activity (K562 [3]): 20.5%
19 | 0.00447 µM | 0.00652 µM | 1.7 µM | 64% | COc1ccc(-c2cc(C(=O)c3cc(OC)c(OC)c(OC)c3)c(N)s2)cc1 | –
20 | 0.0101 µM | 0.0208 µM | 1.7 µM | 58% | COc1cccc(-c2cc(C(=O)c3cc(OC)c(OC)c(OC)c3)c(N)s2)c1 | –
21 | 0.00642 µM | 0.0182 µM | 2.2 µM | 37% | COc1cc(C(=O)c2c(N)sc(-c3ccccc3)c2C)cc(OC)c1OC | –
22 | 0.0147 µM | 0.00696 µM | 0.98 µM | 68% | COc1cc(C(=O)c2cc(-c3ccc(Cl)cc3)sc2N)cc(OC)c1OC | –
23 | 0.0703 µM | 0.0737 µM | – | – | COc1cc(C(=O)c2cc(-c3ccc(C(F)(F)F)cc3)sc2N)cc(OC)c1OC | –
